Legend:
Plasmodium falciparum [1] = test: Antimalarial activity against […] by [3H]hypoxanthine uptake; assay type: functional, organism-based
[2] = Cytotoxicity against mouse J774.G8 cells after 72 hrs by MTS assay; assay type: cell-based
Outline: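 Murine J774 macrophage subclone G8 grown in DMEM with 10% fetal calf serum, 2 mM L-glutamine, 50 μg/mL gentamicin, 5% CO2, 37 °C. Seeded at 1 × 10^4 cells/well and left 24 h. Compound dilutions in medium or vehicle added, then 72 h exposure. MTS tetrazolium added for 1–2 h at 37 °C, OD read at 490 nm. Vehicle control values subtracted.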

Plasmodium falciparum [3] = test: Antimalarial activity against Plasmodium falciparum TM91C235 by [3H]hypoxanthine uptake; assay type: functional, organism-based
[4] = Inhibition of Plasmodium falciparum KAS3 expressed in Escherichia coli assessed as transfer of [1-14C]acetyl-CoA to [1-14C]acetyl-ACP
Outline: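 Recombinant 6xHIS-tagged P. falciparum KASIII and 6xHIS-ACP expressed in E. coli and purified. Radiometric filter assay of [1-14C]-acetyl-CoA transfer to ACP, 25 min at 37 °C, quenched with 10% TCA. Product captured on P81 cellulose filters, washed with TCA and counted by scintillation. […] IC50 by variable-slope nonlinear regression, curves accepted at R2 >0.80.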

[5] = Therapeutic index, ratio of IC50 for mice (Mus musculus) J774.G8 cells to IC50 for chloroquine-resistant Plasmodium falciparum W2; conditions: J774.G8 cells versus Plasmodium falciparum W2
Plasmodium falciparum [6] = test: Antimalarial activity against […] by [3H]hypoxanthine uptake; assay type: functional, organism-based

Row | Compound | IC50 (Plasmodium falciparum [1]) | IC50 [2] | IC50 (Plasmodium falciparum [3]) | IC50 [4] | selectivity ratio [5] | IC50 (Plasmodium falciparum [6])
1 | CC(C)c1ccc(S(=O)(=O)c2ccc(C(C)C)cc2)cc1 | 18.5 µM | 7.3 µM | 32.7 µM | 22.5 µM | 0.3 | 23.5 µM
2 | Nc1ccc(S(=O)(=O)c2cc(O)c3ccccc3c2O)c(Cl)c1 | 0.01 µM | – | – | 0.13 µM | – | 5.5 µM
3 | Cc1cc(O)c(O)c(S(=O)(=O)c2ccc(N)cc2)c1 | 19.7 µM | 27.6 µM | 3.4 µM | 27.2 µM | 1.2 | 23.6 µM
4 | Cc1cccc(C)c1/C=C/S(=O)(=O)c1ccccc1 | > 50.1 µM | 706 µM | – | 448 µM | < 14 | > 50.1 µM
5 | NC1CCC(S(=O)(=O)c2cc(O)c3ccccc3c2O)CC1 (stereo unspecified) | 3.9 µM | 105 µM | – | 0.44 µM | 5.3 | 20.4 µM
6 | Cc1ccc(S(=O)(=O)c2ccccc2)cc1 | 35.7 µM | 134 µM | 112 µM | 158 µM | 1.9 | 68.9 µM
7 | Nc1nc(O)c2cc(S(=O)(=O)c3ccc4ccccc4c3)ccc2n1 | 0.43 µM | > 2850 µM | 1.4 µM | 18.3 µM | > 2850 | 1.2 µM
8 | COc1ccc(C(=O)CSS(=O)(=O)c2ccccc2)cc1 | 22.5 µM | – | – | 1.5 µM | – | 22.5 µM
9 | Oc1ccc(Cl)cc1Sc1cc(Cl)ccc1O [FENTICLOR] | 20.5 µM | – | – | 3.1 µM | – | 21.5 µM
10 | c1ccc(SSc2ccccc2)cc1 | 5 µM | 124 µM | – | 0.65 µM | 12.4 | 6.7 µM
11 | Oc1ccc(Cl)cc1SSc1cc(Cl)ccc1O | 12.4 µM | – | – | 0.14 µM | – | 12 µM
12 | Cc1ccc(S(=O)(=O)c2cc(O)c3ccccc3c2O)cc1 | 3.6 µM | > 3180 µM | – | 0.38 µM | > 1060 | 3.2 µM
13 | COc1ncnc(NS(=O)(=O)c2ccc(N)cc2)c1OC [SULFADOXINE] | 0.04 µM | > 1610 µM | – | > 1000 µM | > 269 | 6.1 µM
14 | O=S(=O)(Nc1cccc(Cl)c1)c1ccccc1 | > 49.9 µM | 31.3 µM | – | 195 µM | < 0.62 | > 49.9 µM
15 | O=c1ss/c(=N\c2ccccc2)n1-c1ccccc1 | 8 µM | – | – | 0.5 µM | – | 8 µM
16 | O=S(=O)(Nc1ccc(C(F)(F)F)cc1)c1cc(Cl)sc1Cl | > 49.9 µM | – | – | 2.2 µM | – | > 49.9 µM
17 | Oc1c(Cl)cc(SSc2cc(Cl)c(O)c(Cl)c2Cl)c(Cl)c1Cl | 3.9 µM | – | – | 0.24 µM | – | 5.5 µM
18 | O=S(=O)(c1ccc(O)cc1)c1cc(Cl)ccc1O | 38.6 µM | 107 µM | 80.8 µM | 115 µM | 2.3 | 45.7 µM
19 | C=C/C(C)=C/[C@@]1(C)SC(=O)C(C)=C1O [THIOLACTOMYCIN] | 50 µM | – | – | > 330 µM | – | 50 µM
20 | Cc1ccc(S(=O)(=O)c2cc(O)ccc2O)cc1 | 37.8 µM | > 1890 µM | 60.5 µM | 193 µM | > 29.6 | 64.3 µM
21 | Cc1ccc(S(=O)(=O)c2ccc3ccccc3c2)cc1 | > 230 µM | > 1770 µM | > 230 µM | 53.7 µM | – | > 230 µM
22 | CCCCS(=O)(=O)CCOC(=O)c1ccc([N+](=O)[O-])cc1 | > 41.2 µM | 33.6 µM | – | 0.32 µM | < 0.83 | > 41.2 µM

Row | Compound | IC50 (Plasmodium falciparum [1]) | IC50 [2] | IC50 (Plasmodium falciparum [3]) | IC50 [4] | selectivity ratio [5] | IC50 (Plasmodium falciparum [6])
23 | CC(CN)CCC(C)(O)C(N)=O (stereo unspecified) | 24.7 µM | – | – | 0.24 µM | – | 14.6 µM
24 | Oc1ccc(Sc2ccc(O)cc2O)c(O)c1 | > 49.9 µM | – | – | 10.8 µM | – | > 49.9 µM
25 | O=S(=O)(c1cccc(S(=O)(=O)c2cc(O)ccc2O)c1)c1cc(O)ccc1O | 26 µM | > 1180 µM | 4.5 µM | 38.2 µM | > 169 | 7.1 µM
26 | Nc1ncc(S(=O)(=O)c2ccc(NO)cc2)s1 | 0.3 µM | – | > 55.3 µM | 22 µM | – | > 55.3 µM
27 | CCOC(=O)c1cnccc1C | > 49.9 µM | – | – | 4.9 µM | – | > 49.9 µM
28 | Oc1ccc2ccccc2c1SSc1c(O)ccc2ccccc12 | 7.2 µM | > 1430 µM | – | 0.13 µM | > 204 | 6.6 µM
29 | Cc1ccc(S/C=C/S(=O)(=O)Cc2ccccc2)cc1 | 3 µM | 0.85 µM | – | 0.52 µM | 0.15 | 5.8 µM
30 | Oc1ccc(S)cc1Cl | 5.2 µM | – | – | 2.8 µM | – | 4.7 µM
31 | Oc1ccc(Cl)cc1SSSc1cc(Cl)ccc1O | 2.3 µM | – | – | 0.53 µM | – | 1.4 µM
32 | Clc1ccc(SSSc2ccc(Cl)cc2)cc1 | 2.5 µM | – | – | 0.63 µM | – | 2.1 µM
33 | CC(C)(C)S(=O)(=O)CC(=O)c1ccc(Cl)cc1Cl | 45.3 µM | > 1620 µM | > 204 µM | 62.9 µM | > 19.3 | 84.1 µM
34 | Cc1ccc(SSSc2ccc(C)cc2)cc1 | 1.5 µM | – | – | 1.4 µM | – | 1.4 µM
35 | C/C(=C/c1ccccc1)S(=O)(=O)c1ccccc1 | 28 µM | 205 µM | – | 165 µM | < 4.1 | > 50.1 µM
36 | CC(=O)Nc1ccc(S(=O)(=O)c2ccc(NC(=O)c3ccccc3O)cc2)cc1 | 29.2 µM | > 1620 µM | 31.7 µM | 48.1 µM | > 77 | 20.7 µM
37 | O=[N+]([O-])c1cc(S(=O)(=O)Nc2cc(C(F)(F)F)cc(C(F)(F)F)c2)sc1Nc1cc(C(F)(F)F)cc(C(F)(F)F)c1 | 10.3 µM | – | – | 5.2 µM | – | 11.4 µM
38 | C/C(=C/C(=O)OC(C)c1ccccc1)OP1(=O)OC(C)C(C)O1 (stereo unspecified) | 20.4 µM | – | – | 25.8 µM | – | > 49.9 µM
39 | C/C=C/CCCCCCCC(=O)NS(=O)(=O)c1ccc(N)cc1 | > 49.9 µM | – | – | > 1000 µM | – | > 49.9 µM
40 | Oc1ccccc1SSc1ccccc1O | 14.9 µM | – | – | 1.9 µM | – | 15 µM
41 | O=[N+]([O-])c1c(Cl)sc(Cl)c1S(=O)(=O)Nc1ccc(C(F)(F)F)cc1 | 15.4 µM | – | – | 0.28 µM | – | 16.4 µM
42 | O=C(CN1CCN(c2ccc(CO)c(Br)c2)CC1)c1ccc([N+](=O)[O-])o1 | 8.9 µM | – | – | 3.2 µM | – | 8.9 µM
43 | Nc1ccc(S(=O)(=O)c2cc(O)ccc2O)cc1 | 0.79 µM | > 1890 µM | 5.3 µM | 63.8 µM | > 472 | 3.6 µM
44 | O=C(O)c1ccc(NS(=O)(=O)c2ccccc2)cc1O | > 12.7 µM | > 2540 µM | – | 5 µM | – | > 12.7 µM

From ChEMBL document CHEMBL1140898, “Targeting the fatty acid biosynthesis enzyme, beta-ketoacyl-acyl carrier protein synthase III (PfKASIII), in the identification of novel antimalarial agents” (J Med Chem, 2009)
